Experimental findings from ChEMBL document CHEMBL4513216, “Probing the Open Global Health Chemical Diversity Library for Multistage-Active Starting Points for Next-Generation Antimalarials” (ACS Infect Dis, 2020) are described below.

A short description of this series: Toxicity liver stage against HepG2, at 10uM. It counts as cell-based. Also noted: test concentration 10 uM, cell line HepG2-A16-CD81EGFP. The note with it: human, HepG2-A16-CD81EGFP cells; read-out: INHIBITION
The gist of the method:
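Uninfected HepG2-A16-CD81EGFP cells, 3 × 10^3 per well, 1536-well, plated on prespotted compound at 10 μM final, parasite-free screening media added to match infected plates; puromycin 10 μM positive, DMSO 0.5% negative; run in parallel with 48 h PbLuc assay at 37 °C, 5% CO2; viability by CellTiter-Glo luminescence, normalized to controls.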
Consider `CC(C)c1ccccc1OCCNC(=O)N1CCC2(CC1)OCCO2`, for which the cytotoxicity at 10 µM is 8.75%.
With `Fc1cnc(N2CCCC3(CN(Cc4ccncc4)CCO3)C2)nc1` (configuration not stated) the figure was 3.34%; with `CC(C)S(=O)(=O)NCC(Cc1cccc(F)c1)N1CCNC1=O` (configuration not stated), -1%.
The same measure for `CC(C)CN1CCc2[nH]cnc2C12CCN(C(=O)c1cc[nH]n1)CC2`: 0.363%.
The same measure for `Cc1occc1C(=O)N1CCC2(CCC(=O)N(CC(N)=O)C2)CC1`: -9.32%; for `Cc1n[nH]c(C)c1NC(=O)NCc1ccccn1`: 1.85%; for `COc1nc(N2CCC(CC(N)=O)CC2)ncc1Br`: 2.99%.
Turning to `CCOCC(=O)N1C[C@H]2CCC[C@@]2(COC)C1`, the cytotoxicity at 10 µM came to 0.419%.
Regarding `CCOC(=O)N(C)C1CCN(Cc2ccsc2)CC1`, the cytotoxicity at 10 µM was -0.572%.
With `CCc1nnsc1C(=O)N1CCCN(Cc2ccc(F)cc2)CC1` the figure was -3.69%.
`CCn1ncc(CNC(=O)c2cn(CCC3CCCCN3)nn2)c1C` (configuration not stated): the cytotoxicity at 10 µM worked out at 2.72%.
Take `Cc1nncn1CCNC(=O)C1SCCc2sccc21` (configuration not stated): the cytotoxicity at 10 µM was 2.96%.
In the case of `CCn1cc(CN2CCCN(C(=O)CCc3ccccc3)CC2)cn1`, the cytotoxicity at 10 µM was -7.9%.
For the compound `CC(=O)C1(c2ccccc2)CCN(C(=O)C2CNCCO2)CC1` (configuration not stated), the cytotoxicity at 10 µM is -3.73%.
On to `c1cc(CN2CC[C@@H]3[C@@H](CO[C@H]3CN3CCOCC3)C2)cs1`, for which the cytotoxicity at 10 µM is -1.19%.
The same measure for `CCn1nccc1S(=O)(=O)N1CCC2(CCCN(C(C)C)C2=O)C1` (configuration not stated): -10.9%.
Regarding `CC(C)Oc1cccc(C(=O)C2CCCN(C(=O)c3ccccn3)C2)c1` (configuration not stated), the cytotoxicity at 10 µM was -7.67%.
`COc1ncccc1CNC(=O)C1CC(=O)N(C)C1` (configuration not stated): the cytotoxicity at 10 µM was -14.6%.
As for `Cc1cc(C(F)(F)F)cc(=O)n1CCn1cc(Cl)cn1`, the cytotoxicity at 10 µM came to 0.382%.
With `CC(C)n1cnc2ccc(NC(=O)CCCn3cccn3)cc2c1=O` the figure was -10.6%; with `O=C(c1ccco1)N1CCC2(CCCN(c3ncc(F)cn3)C2)C1` (configuration not stated), -88.4%.
With `CC(=O)NC(C)c1ccc(OCC2CC2)c(F)c1` (configuration not stated) the figure was -7.81%; with `N#Cc1cccc(NC(=O)N[C@H](CO)c2ccccc2)c1`, -12.2%.
As for `Cc1ccccc1S(=O)(=O)Cc1nsc(N(C)C)n1`, the cytotoxicity at 10 µM is -4.45%.
As for `CN(C(=O)Cn1nc(-c2ccc(F)cc2)ccc1=O)C1CCS(=O)(=O)C1` (configuration not stated), the cytotoxicity at 10 µM was -3.57%.
The same measure for `CS(=O)(=O)Nc1nn(Cc2ccc(F)cc2)cc1Br`: 5.88%.
In the case of `c1ccc(CN2CCc3ncnc(C4CC4)c3CC2)nc1`, the cytotoxicity at 10 µM is -138%.
In the case of `O=C(C[C@@H]1COC[C@H]2CN(C3CCC3)C[C@@H]12)NCc1cccnc1`, the cytotoxicity at 10 µM is 12.9%.
With `COc1ccccc1CC1CCCN(CC(=O)N2CCOCC2)C1` (configuration not stated) the figure was 7.87%; with `CC(C)c1cc(C2CCN(C(=O)Cn3cnc4ccccc43)CC2)[nH]n1`, 51.8%; with `O=C(Cc1c[nH]c(=O)[nH]c1=O)N1CCC2(CCC(=O)N(C3CC3)C2)CC1`, -44.5%.
For the compound `CN1CCO[C@@H]2CN(C(=O)c3ccc4[nH]ccc4c3)CC[C@@H]2C1`, the cytotoxicity at 10 µM is -108%.
With `Cc1cc(NC(C)Cn2cccn2)n2nccc2n1` (configuration not stated) the figure was 1.99%.
For `COc1ccc(OC)c(CCNC(=O)CCC2CCCO2)c1` (configuration not stated), the cytotoxicity at 10 µM was determined as 2.34%.
With `CN(C)C(=O)c1ccc2c(c1)N(C)C(CC(=O)NC(CO)CO)CO2` (configuration not stated) the figure was -4.36%; with `Cc1noc(CCCC(=O)NCC(c2ccco2)N2CCCCC2)n1` (configuration not stated), 13.1%; with `O=C(C[C@@H]1COC[C@H]2CN(Cc3ccccc3)C[C@@H]12)N1CCCC1`, 2.03%.
Consider `COCCN(C)CC(=O)N1CCCC2(CCC(=O)N(CC3CC3)C2)C1` (configuration not stated), for which the cytotoxicity at 10 µM came out at 0.502%.
The same measure for `COC[C@H]1CCC[C@H]1Nc1ncnc2c1CCNCC2`: -11.2%; for `Cc1nnc([C@]23COC[C@H]2CN(S(=O)(=O)c2cccnc2)C3)o1`: -97.8%.
With `CCCc1noc(CCC(=O)NC(C)c2nnc3n2CCCCC3)n1` (configuration not stated) the figure was 4.05%.
The same measure for `CCn1ccnc1CN1CCC(N(C)Cc2ncc(C)o2)C1` (configuration not stated): -7.48%; for `O=C(c1cscn1)N1C[C@H]2CN(Cc3nccs3)C[C@H]2C1`: -65.4%.
Take `Cc1ccc(C(=O)NC(C)CN2CCCC2=O)c(=O)[nH]1` (configuration not stated): the cytotoxicity at 10 µM was -0.524%.
With `COCc1nc(N2CC[C@H](N(C)C)C2)c2cnn(C)c2n1` the figure was -6.67%; with `O=C1NCC2(CCCN(C(=O)Cn3nc4ccccc4n3)CC2)O1` (configuration not stated), -3.45%; with `Cc1ccc(-c2ncc(C(=O)N3CCN4CCCCC4C3)c(O)n2)cc1` (configuration not stated), -7.82%.
Take `COc1ccc(CN2CC[C@H](NC(C)=O)[C@@H](O)CC2)c(OC)c1`: the cytotoxicity at 10 µM was -7.49%.
Regarding `CSCCC1c2nc[nH]c2CCN1Cc1[nH]c2ccc(F)cc2c1C` (configuration not stated), the cytotoxicity at 10 µM is -5.65%.
As for `CC(C)Sc1ncccc1C(=O)NCc1ccoc1`, the cytotoxicity at 10 µM is -0.945%.
With `CC(O)(CNC(=O)c1c(F)cccc1Cl)C1CC1` (configuration not stated) the figure was -8.87%.
As to `CCCC(C#N)NC(=O)c1sccc1CC` (configuration not stated), the cytotoxicity at 10 µM is 12.7%.
The same measure for `Cc1ccsc1C(=O)NC1CCN(c2cnn(C)c2)C1=O` (configuration not stated): -7.11%; for `O=C(O)CSc1nnc(-c2ccco2)n1-c1ccccc1C(F)(F)F`: 3.41%.
With `CCc1nc(CN2CCCN(c3nc4ccccc4o3)CC2)no1` the figure was -22.5%.
For the compound `CC(C)n1[nH]c(=O)c2c1NC(=O)CC2c1cccc2cccnc12` (configuration not stated), the cytotoxicity at 10 µM is 2.83%.
The same measure for `O=C(CN1CCOC(Cn2cncn2)C1)NCc1cccs1` (configuration not stated): -10.2%; for `CCc1cc(C(=O)N2CCCC(c3cc(=O)nc4n3CCC4)C2)no1` (configuration not stated): -2.6%; for `CCN(CC)CCNCC1CCOC(C)(C)C1` (configuration not stated): -6.87%.
With `CC(C)CN(c1cn[nH]c1)S(=O)(=O)c1cccc(C#N)c1` the figure was 8.75%.
The same measure for `CC(C)N1CCC(C(=O)N(C)C(C)c2ccon2)CC1` (configuration not stated): 5.16%.
For the compound `CC(C)N1CCC(NC(=O)NCc2cccnc2)C1` (configuration not stated), the cytotoxicity at 10 µM is 7.67%.
With `CC(=O)N1CCC(c2ccnc(Nc3ccc(C)cn3)n2)C1` (configuration not stated) the figure was -16.7%; with `Fc1ccccc1NCc1nc2n(n1)CCCCC2`, 2.02%; with `CCN(C(=O)NCc1cccnc1N(C)C)C(C)c1cccnc1` (configuration not stated), -4.6%.
The same measure for `CCN1CC(C(=O)NC(C)(C)CNC(=O)OC(C)(C)C)CC1=O` (configuration not stated): 7.79%; for `CN1CC(=O)N(c2cccc(F)c2)CC12CCN(S(C)(=O)=O)C2` (configuration not stated): 1.52%; for `CN(C)C(=O)NCc1nnc2n1CCN(Cc1ccsc1)C2`: 8.31%.
With `O=C1CCC(C(=O)N2CCOC(Cc3ccc(F)cc3)C2)=NN1` (configuration not stated), the cytotoxicity at 10 µM was -6.26%.
The same measure for `CCc1nc(CNC2CCCCNC2=O)cs1` (configuration not stated): 8.74%.
For `CC(=O)C1(c2ccccc2)CCN(C(=O)c2ccn3nnnc3c2)CC1`, the cytotoxicity at 10 µM was -4.97%.
Consider `CCN(Cc1ccc2c(c1)OCO2)C(=O)CCc1c(C)nc(C)[nH]c1=O`, for which the cytotoxicity at 10 µM was -4.61%.
In the case of `Fc1cccc(Oc2nccnc2C2CCN(C3CCOCC3)CC2)c1`, the cytotoxicity at 10 µM amounted to 6.62%.
The same measure for `Cc1nn(C)c2nc(N3CCC(C(O)c4ccccn4)CC3)sc12` (configuration not stated): 22.2%; for `N#CCCNC(=O)CN1CCC(c2cc3ccccc3[nH]2)CC1`: 0.91%; for `c1cc(CN2CCCC23CCCN(Cc2ccoc2)C3)ccn1` (configuration not stated): 2.25%.
The same measure for `O=C(N[C@H]1COC[C@@H]1N1CCCC1)c1csc(Cc2ccccc2)n1`: -30.2%.
With `CN1CCCN(C(=O)NCc2csc(Br)c2)CC1` the figure was -5.85%; with `Cc1ncsc1CCC(=O)NCc1cc2n(n1)CCNC2`, -3.78%.
`CCCC1(CO)CCCN(Cc2nccs2)C1` (configuration not stated): the cytotoxicity at 10 µM stood at 1.41%.
The same measure for `Cc1c2ncn(CC(=O)c3ccccc3)c(=O)c2nn1C`: -8.58%; for `CN(Cc1ccccn1)C1CCCN(Cc2noc(C3CC3)n2)C1` (configuration not stated): 1.82%; for `CNC(=O)C1Cc2ccccc2CN1CCC#N` (configuration not stated): 6.35%.
With `CS(=O)(=O)NCCN1CCCC1c1noc(C2CC2)n1` (configuration not stated) the figure was -23.7%.
With `Cc1oc(-c2ccco2)nc1CC(=O)NCC(C)(C)N(C)C` the figure was -13.9%.
For the compound `CC1(Cc2ccc(F)cc2)Cc2cc(C(=O)NCCO)ccc2O1` (configuration not stated), the cytotoxicity at 10 µM is -2.89%.
`Cc1c(C(C)NC2CCN(C(C)C)CC2)cnn1-c1ccc(F)cc1F` (configuration not stated): the cytotoxicity at 10 µM is -6.58%.
The same measure for `CCN(CC)S(=O)(=O)c1ccc2c(c1)N(Cc1ccncc1)C(=O)CS2`: -5.62%.
Turning to `O=C(Nc1ccc2c(c1)OC1(CCCCC1)O2)c1ccc(=O)[nH]n1`, the cytotoxicity at 10 µM turned out to be 14.1%.
The same measure for `CC(C)(C)NC(=O)NC(=O)CNc1c(F)cccc1N1CCCC1`: 12.2%; for `CN1CCCCCC1C(=O)NCCCn1ncc2ccccc21` (configuration not stated): -1.43%; for `O=C1N(C2CCOCC2)CCCC12CCN(c1ncccc1Cl)C2` (configuration not stated): -129%.
The same measure for `COCCC1(CNC(=O)NCC2CN(C)CCN2C)CCC1` (configuration not stated): 6.35%; for `Cn1cc(CN2CCc3c(COCC4CC4)cncc3C2)cn1`: -6.33%; for `CN[C@@H](C)C(=O)N(Cc1cccc(C)c1)Cc1ccccc1OC`: -39.5%.
Consider `Cc1nn(C)cc1CN1CCC(C2Nc3ccccc3S(=O)(=O)N2)CC1` (configuration not stated), for which the cytotoxicity at 10 µM was -2.19%.
With `CCC(=O)c1ccc(OCC(=O)NCC2CC(CC)=NO2)cc1` (configuration not stated), the cytotoxicity at 10 µM was -41.7%.
